The results in this text go back to ChEMBL document CHEMBL1130141, “Mapping the peripheral benzodiazepine receptor binding site by conformationally restrained derivatives of 1-(2-chlorophenyl)-N-methyl-N-(1-methylpropyl)-3- isoquinolinecarboxamide (PK11195)” (J Med Chem, 1997).

pIC50: −log10 of the molar value. Calls of active or inactive are those of the source. The calls are words filed in the database; no cut-off is given here.

Experiment [1] deals with T1, Translocator protein (Rattus norvegicus, UniProt P16257). Briefly: In vitro displacement of [3H]PK11195 from the peripheral benzodiazepine receptor (PBR) in rat cortex. In general terms: In a radioligand displacement assay an active substance lowers the binding of a labelled ligand.
T1 sequence (P16257 whole entry, looked up): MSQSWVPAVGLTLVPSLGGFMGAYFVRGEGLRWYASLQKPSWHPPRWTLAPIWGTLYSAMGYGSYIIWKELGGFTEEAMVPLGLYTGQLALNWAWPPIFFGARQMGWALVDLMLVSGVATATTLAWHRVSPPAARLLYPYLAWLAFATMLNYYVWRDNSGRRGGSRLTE
The target in experiment [2] is T1, Translocator protein. Nature of the experiment: In vitro binding affinity (pIC50) was tested against peripheral benzodiazepine receptor (PBR) in rat.
Experiment [3] deals with Translocator protein (Rattus norvegicus) (UniProt P16257). Briefly: In vitro binding affinity (pIC50) for peripheral benzodiazepine receptor (PBR) in rat (inactive). The procedure, abridged:
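Male CD rat cerebral cortex, stored at -80°C, homogenized in ice-cold 50 mM PBS pH 7.4 with 100 mM NaCl and washed by centrifugation. Membranes used at 2.3 mg tissue per sample with 1 nM [3H]PK11195 for 120 min at 4°C, then filtered on GF/B and counted by scintillation. Nonspecific binding defined with 1 µM PK11195. IC50 from curve fitting of 6 concentrations.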

Chain of Translocator protein (Rattus norvegicus) (P16257 whole entry, looked up): as above

Usually pIC50 stands for the negative decadic logarithm of the IC50, by convention in mol/L. A higher pIC50 goes with a small IC50. On to `Cc1c(C(=O)NCc2ccccc2)nc2ccccc2c1-c1ccccc1`, for which the pIC50 on Translocator protein [1] and on Translocator protein [2] was 5.92 throughout.

Take `Cc1c(C(=O)N(C)Cc2ccccc2)nc2ccccc2c1-c1ccccc1`: the pIC50 at Translocator protein [1] and at Translocator protein [2] was 8.68 each time.

For the compound `CCC(C)N(C)C(=O)c1nc(-c2ccccc2)c2ccccc2c1C` (stereo not given), the pIC50 at Translocator protein [1] is 7.96; on Translocator protein [2], 7.95.

For the compound `CCC(C)N1CCCc2c(nc(-c3ccccc3)c3ccccc23)C1=O` (stereo not given), the pIC50 at Translocator protein [1] is 6.11; at Translocator protein [2], 6.10.

`CN(Cc1ccccc1)C(=O)c1nc2ccccc2c2c1CCc1ccccc1-2`: the pIC50 on Translocator protein [1] and on Translocator protein [2] was 8.05 each time.

`CCC(C)N1Cc2c(nc(-c3ccccc3)c3ccccc23)C1=O` (stereo not given): the pIC50 on Translocator protein [1] and on Translocator protein [2] was 6.21 in each case.

Turning to `CCC(C)NC(=O)c1nc2ccccc2c(-c2ccccc2)c1C` (stereo not given), the pIC50 on Translocator protein [1] and at Translocator protein [2] was 6.64 in each case.

With `Cc1c(C(=O)NCc2ccc(Cl)cc2)nc2ccccc2c1-c1ccccc1F`, the pIC50 on Translocator protein [1] and at Translocator protein [2] was 6.57 each time.

Take `CCC(C)N1CC=Cc2c(nc(-c3ccccc3)c3ccccc23)C1=O` (stereo not given): the negative logarithm of the IC50 (pIC50) at Translocator protein [1] and on Translocator protein [2] was 6.31 each time.

Consider `O=C1c2nc(-c3ccccc3)c3ccccc3c2CN1Cc1ccccc1`, for which the pIC50 on Translocator protein [1] and at Translocator protein [2] was 6.32 each time.

`CCC(C)N(C)C(=O)c1nc2ccccc2c(-c2ccccc2F)c1C` (stereo not given): the pIC50 at Translocator protein [1] and at Translocator protein [2] was 8.54 each time.

For the compound `O=C1c2nc3ccccc3c(-c3ccccc3)c2CCCN1Cc1ccccc1`, the pIC50 at Translocator protein [1] and on Translocator protein [2] was 6.77 in each case.

With `O=C1c2nc(-c3ccccc3)c3ccccc3c2C=CCN1Cc1ccccc1`, the values for the pIC50 at Translocator protein [1] and on Translocator protein [2] were 7.35 and 7.34, respectively.

For `CCC(C)NC(=O)c1nc(-c2ccccc2)c2ccccc2c1C` (stereo not given), the pIC50 on Translocator protein [1] and on Translocator protein [2] was 6.26 in each case.

Turning to `CCC(C)NC(=O)c1nc2ccccc2c(-c2ccccc2F)c1C` (stereo not given), the pIC50 on Translocator protein [1] and at Translocator protein [2] was 7.89 in each case.

As to `Cc1c(C(=O)N(C)c2ccc(Cl)cc2)nc2ccccc2c1-c1ccccc1`, the pIC50 on Translocator protein [1] and at Translocator protein [2] was 8.19 throughout.

For the compound `Cc1c(C(=O)N(C)Cc2ccccc2)nc(-c2ccccc2)c2ccccc12`, the pIC50 on Translocator protein [1] and on Translocator protein [2] was 8.51 in each case.

As for `CCC(C)N1Cc2c(nc3ccccc3c2-c2ccccc2F)C1=O` (stereo not given), the pIC50 on Translocator protein [1] is less than 5.00.

As to `CCC(C)N(C)C(=O)c1nc2ccccc2c(-c2ccccc2)c1C` (stereo not given), the pIC50 on Translocator protein [1] and at Translocator protein [2] was 8.68 each time.

`CCCCC1c2c(nc3ccccc3c2-c2ccccc2)C(=O)N1Cc1ccccc1` (stereo not given): the pIC50 at Translocator protein [1] and at Translocator protein [2] was 6.09 throughout.

`CN1CCCc2c(nc3ccccc3c2-c2ccccc2)C1=O` gave a pIC50 on Translocator protein [1] of less than 5.00.

In the case of `COc1ccc(N(C)C(=O)c2nc3ccccc3c(-c3ccccc3)c2C)cc1`, the pIC50 on Translocator protein [1] and on Translocator protein [2] was 8.06 throughout.

With `O=C1c2nc3ccccc3c(-c3ccccc3)c2CN1Cc1ccccc1`, the pIC50 at Translocator protein [1] was less than 5.00.

With `Cc1c(C(=O)NCc2ccc(Cl)cc2)nc2ccccc2c1-c1ccccc1`, the pIC50 at Translocator protein [1] and on Translocator protein [2] was 5.77 each time.

For the compound `Cc1c(C(=O)N(C)Cc2ccc(Cl)cc2)nc2ccccc2c1-c1ccccc1F`, the pIC50 at Translocator protein [1] and on Translocator protein [2] was 8.47 throughout.

With `CN(Cc1ccccc1)C(=O)c1nc2ccccc2c2c1OCCc1ccccc1-2`, the pIC50 on Translocator protein [1] and on Translocator protein [2] was 8.00 in each case.

In the case of `Cc1c(C(=O)N(C)Cc2ccc(Cl)cc2)nc2ccccc2c1-c1ccccc1`, the pIC50 at Translocator protein [1] and at Translocator protein [2] was 8.01 each time.

Regarding `CCC(C)N1Cc2c(nc3ccccc3c2-c2ccccc2)C1=O` (stereo not given), the “Log IC50” value in experiment [3] was “inactive”. For the same compound, on Translocator protein [1], the pIC50 was less than 5.00.

As for `CCC(C)N1CCCc2c(nc3ccccc3c2-c2ccccc2)C1=O` (stereo not given), the pIC50 on Translocator protein [1] and at Translocator protein [2] was 5.92 throughout.
